Active and inactive are the calls of the source. The rule behind the calls is not given here.
Key:
[1] = biological target: T1, Polyunsaturated fatty acid 5-lipoxygenase (Homo sapiens, UniProt P09917); assay: Inhibition of 5-LOX assessed as decrease in oxygen concentration using arachidonic acid as substrate by polarigraphic method with Clark's oxygen electrode
T1 sequence (P09917 whole entry): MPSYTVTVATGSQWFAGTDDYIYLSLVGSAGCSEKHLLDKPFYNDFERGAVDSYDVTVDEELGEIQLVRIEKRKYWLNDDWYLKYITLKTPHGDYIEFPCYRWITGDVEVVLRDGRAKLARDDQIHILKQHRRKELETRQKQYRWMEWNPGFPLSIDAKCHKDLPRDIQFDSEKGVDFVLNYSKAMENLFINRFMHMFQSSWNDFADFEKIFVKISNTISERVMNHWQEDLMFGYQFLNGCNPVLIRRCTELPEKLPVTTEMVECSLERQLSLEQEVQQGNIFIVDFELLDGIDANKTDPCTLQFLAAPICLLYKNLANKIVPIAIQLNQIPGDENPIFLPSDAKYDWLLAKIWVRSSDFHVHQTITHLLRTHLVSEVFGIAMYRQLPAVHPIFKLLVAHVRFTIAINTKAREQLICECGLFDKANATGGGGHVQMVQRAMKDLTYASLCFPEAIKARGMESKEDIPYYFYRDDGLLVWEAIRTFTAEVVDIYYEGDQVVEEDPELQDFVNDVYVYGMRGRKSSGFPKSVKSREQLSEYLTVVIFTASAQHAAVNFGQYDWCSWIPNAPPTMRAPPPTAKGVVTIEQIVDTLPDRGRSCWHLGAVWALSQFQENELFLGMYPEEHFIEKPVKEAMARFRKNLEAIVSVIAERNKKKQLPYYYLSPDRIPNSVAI
Summary of the method: (§1)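 Purified 5-LOX, activity measured polarographically by Clark oxygen electrode as rate of O2 decrease. Enzyme in 100 mM phosphate pH 6.3, 3 mL final, with compound (DMSO stocks, various concentrations); reaction started with arachidonic acid 133 μM, 25 °C; maximal slope used. IC50 from concentration–inhibition curve; each assay repeated thrice.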

[2] = biological target: T2, Polyunsaturated fatty acid 5-lipoxygenase (Homo sapiens) (UniProt P09917); assay: Irreversible inhibition of 5-LOX assessed as decrease in oxygen concentration using arachidonic acid as substrate at 10-fold increased enzyme concentration pre-incubated for 5 mins before substrate addition by polarigraphic method with Clark's oxygen electrode
T2 sequence (whole entry): T1 sequence (P09917 whole entry)
Summary of the method: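 Oxygen-electrode 5-LOX assay run with 10-fold excess enzyme: enzyme and compound incubated 5 min, then reaction initiated with arachidonic acid 133 μM; AA-861 control.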

[3] = biological target: T2, Polyunsaturated fatty acid 5-lipoxygenase (Homo sapiens); assay: Irreversible inhibition of 5-LOX assessed as decrease in oxygen concentration using arachidonic acid as substrate measured after dilution by polarigraphic method with Clark's oxygen electrode
[4] = biological target: T2, Polyunsaturated fatty acid 5-lipoxygenase (Homo sapiens); assay: Inhibition of 5-LOX assessed as decrease in oxygen concentration using arachidonic acid as substrate by polarigraphic method with Clark's oxygen electrode in presence of 0.1 mg/mL BSA
Summary of the method: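 Oxygen-electrode 5-LOX assay (phosphate pH 6.3, 25 °C) with enzyme pre-incubated with BSA 0.1 mg/mL plus compound before starting with arachidonic acid 133 μM; reduced inhibition taken as sign of non-specific binding. AA-861 control.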

COLO 205 = assay: Growth inhibition of human COLO205 cells after 48 hrs by MTT assay; type: functional; conditions: COLO 205, 48 h
Summary of the method: (§2)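 Cells kept in RPMI-1640 + 10% heat-inactivated FBS, penicillin/streptomycin, 2 mM glutamine, 37 °C 5% CO2; seeded 5×10^3/well the day before, washed with PBS, fresh medium. Compounds 0.1–100 μM, 48 h; MTT 4 h at 37 °C, formazan dissolved in DMSO, OD 570 nm. GI50 from dose-survival curves; three experiments in triplicate.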

HepG2 = assay: Growth inhibition of human HepG2 cells after 48 hrs by MTT assay; type: functional; conditions: HepG2, 48 h; summary of the method: as §2
MDA-MB-231 = assay: Growth inhibition of human MDA-MB-231 cells after 48 hrs by MTT assay; type: functional; conditions: MDA-MB-231, 48 h; summary of the method: as §2
HaCaT = assay: Cytotoxicity against human HaCaT cells at up to 100 uM after 48 hrs by MTT assay; type: cell-based; summary of the method: as §2
[5] = biological target: T1, Polyunsaturated fatty acid 5-lipoxygenase; assay: Inhibition of 5-LOX; summary of the method: as §1
Mus musculus [6] = assay: Antiinflammatory activity against LPS-induced inflammation in BALB/c mouse acute lung injury model assessed as reduction in total cell count bronchoalveolar lavage fluid at 50 mg/kg, ip administered 1 hr prior to LPS challenge measured after 12 hrs by Wright-Giemsa staining based hemocytometry; type: functional, organism-based; design: dose 50 mg/kg
Summary of the method: (§3)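 Male BALB/c mice (20–25 g, 6/group), intratracheal LPS 1 mg/kg in PBS under ketamine/xylazine, compound 50 mg/kg ip 1 h prior. At 12 h, lavage three times with 0.5 mL PBS via tracheal cannula; pellet resuspended; total cells by hemocytometer; differentials from ≥200 cells on Wright–Giemsa smear. Mean ± SEM, unpaired t-test.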

Mus musculus [7] = assay: Antiinflammatory activity against LPS-induced inflammation in BALB/c mouse acute lung injury model assessed as reduction in neutrophil count in bronchoalveolar lavage fluid at 50 mg/kg, ip administered 1 hr prior to LPS challenge measured after 12 hrs by Wright-Giemsa staining based hemocytometry; type: functional, organism-based; design: dose 50 mg/kg; summary of the method: as §3
Mus musculus [8] = assay: Antiinflammatory activity against LPS-induced inflammation in BALB/c mouse acute lung injury model assessed as reduction in macrophage count in bronchoalveolar lavage fluid at 50 mg/kg, ip administered 1 hr prior to LPS challenge measured after 12 hrs by Wright-Giemsa staining based hemocytometry; type: functional, organism-based; design: dose 50 mg/kg; summary of the method: as §3
Mus musculus [9] = assay: Antiinflammatory activity against LPS-induced inflammation in BALB/c mouse acute lung injury model assessed as reduction in protein level in bronchoalveolar lavage fluid at 50 mg/kg, ip administered 1 hr prior to LPS challenge measured after 12 hrs by Bradford assay; type: functional, organism-based; design: dose 50 mg/kg
Summary of the method: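 Mouse LPS lung-injury model as described (BALB/c males, intratracheal LPS 1 mg/kg, compound 50 mg/kg ip 1 h beforehand). BAL fluid collected 12 h post-challenge, centrifuged 3000 rpm 10 min at 4 °C; supernatant stored −70 °C; protein by Bradford, expressed as mg/mL BALF. Six mice per group.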

Mus musculus [10] = assay: Antiinflammatory activity against LPS-induced inflammation in BALB/c mouse acute lung injury model assessed as reduction in inflammatory cells infiltration at 50 mg/kg, ip administered 1 hr prior to LPS challenge measured after 12 hrs by hematoxylin and eosin staining based light microscopy; type: functional, organism-based; design: dose 50 mg/kg
Summary of the method: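 Male BALB/c mice (20–25 g, 6/group, fasted 8 h) anesthetized with ketamine/xylazine; LPS 25 μg (1 mg/kg) intratracheal in 50 μL PBS; test agent 50 mg/kg ip 1 h before; PBS vehicle controls. At 12 h right lungs inflated, fixed in 10% buffered formaldehyde, paraffin-embedded, H&E stained; infiltration and wall thickening judged by light microscopy.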

Mus musculus [11] = assay: Antiinflammatory activity against LPS-induced inflammation in BALB/c mouse acute lung injury model assessed as reduction in wet/dry ratio of lung at 50 mg/kg, ip administered 1 hr prior to LPS challenge measured after 12 hrs; type: functional, organism-based; design: dose 50 mg/kg
Summary of the method: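 In BALB/c males given intratracheal LPS (1 mg/kg) after ip dosing at 50 mg/kg 1 h earlier, left lungs excised at 12 h, rinsed thrice in PBS, blotted, weighed, oven-dried at 72 °C for 36–48 h and reweighed; wet/dry ratio indicates edema. Six mice per group.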

Mus musculus [12] = assay: Antiinflammatory activity against LPS-induced inflammation in BALB/c mouse acute lung injury model assessed as reduction in alveolar wall thickening at 50 mg/kg, ip administered 1 hr prior to LPS challenge measured after 12 hrs by hematoxylin and eosin staining based light microscopy

Row | IC50 [1] | GI50 (COLO 205) | GI50 (HepG2) | GI50 (MDA-MB-231) | SMILES | further results
1 | 80 µM |  |  |  | COc1ccc(C(O)C#CCOCc2ccc(SC)cc2)cc1OC (stereo not given) | 
2 | 80 µM | 100 µM | 100 µM | 100 µM | COc1cc(C(O)C#CCOCc2ccc(SC)cc2)cc(OC)c1OC (stereo not given) | 
3 | 1.7 µM |  |  |  | CC1=C(C)C(=O)C(CCCCC#CCCCC#CCO)=C(C)C1=O [DOCEBENONE] | 
4 | 69 µM |  |  |  | COc1cccc(C(O)C#CCOCc2ccc(SC)cc2)c1OC (stereo not given) | 
5 | > 100 µM |  |  |  | CCCCCC(O)C#CCOCc1ccc(SC)cc1 (stereo not given) | 
6 | 8 µM | 12 µM | 22 µM | 15 µM | CSc1ccc(COCC#CC(O)c2ccc(C(C)C)cc2)cc1 (stereo not given) | inhibition [2]: Active; inhibition [3]: Active; fold change (FC) [4]: 1; Activity (HaCaT): Non-toxic; inhibition (Mus musculus [6]): Active; inhibition (Mus musculus [7]): Active; inhibition (Mus musculus [8]): Active; inhibition (Mus musculus [9]): Active; inhibition (Mus musculus [10]): Active; Activity (Mus musculus [11]): Active; inhibition (Mus musculus [12]): Active
7 | 72 µM |  |  |  | COc1ccc(C(O)C#CCOCc2ccc(SC)cc2)c(OC)c1OC (stereo not given) | 

Second part, the molecule before the results:

Row | SMILES | IC50 [1] | GI50 (COLO 205) | GI50 (HepG2) | GI50 (MDA-MB-231) | further results
8 | CSc1ccc(COCC#CC(O)c2ccc(F)cc2)cc1 (stereo not given) | 12 µM | 22 µM | 31 µM | 20 µM | inhibition [2]: Active; inhibition [3]: Active; fold change (FC) [4]: 1; Activity (HaCaT): Non-toxic
9 | CCCC(O)C#CCOCc1ccccc1 (stereo not given) |  |  |  |  | IC50 [5]: 760 µM
10 | COc1ccc(C(O)C#CCOCc2ccc(SC)cc2)cc1 (stereo not given) | > 100 µM |  |  |  | 
11 | CSc1ccc(COCC#CC(O)c2ccc(C#N)cc2)cc1 (stereo not given) | 41 µM | 71 µM | 54 µM | 62 µM | 
12 | Cc1ccc(-c2cc(C(F)(F)F)nn2-c2ccc(S(N)(=O)=O)cc2)cc1 |  |  |  |  | inhibition (Mus musculus [6]): Active; inhibition (Mus musculus [7]): Active; inhibition (Mus musculus [8]): Active; inhibition (Mus musculus [9]): Active; inhibition (Mus musculus [10]): Active; Activity (Mus musculus [11]): Active; inhibition (Mus musculus [12]): Active
13 | CSc1ccc(COCC#CC(O)c2cccc([N+](=O)[O-])c2)cc1 (stereo not given) | 62 µM | 71 µM | 54 µM | 62 µM | 
14 | OC(C#CCOCc1ccccc1)c1ccccc1 (stereo not given) | > 100 µM |  |  |  | 

From ChEMBL document CHEMBL1926547, “Structure based drug design, synthesis and evaluation of 4-(benzyloxy)-1-phenylbut-2-yn-1-ol derivatives as 5-lipoxygenase inhibitors” (Eur J Med Chem, 2012)
